{"source": "the M2OR odorant receptor database", "conditions_in_all_cases": "stereoisomer not certain", "key": {"[1]": {"target": "T1, OR2W1 (Homo sapiens) (UniProt Q9Y3N9)", "T1 sequence (whole entry)": "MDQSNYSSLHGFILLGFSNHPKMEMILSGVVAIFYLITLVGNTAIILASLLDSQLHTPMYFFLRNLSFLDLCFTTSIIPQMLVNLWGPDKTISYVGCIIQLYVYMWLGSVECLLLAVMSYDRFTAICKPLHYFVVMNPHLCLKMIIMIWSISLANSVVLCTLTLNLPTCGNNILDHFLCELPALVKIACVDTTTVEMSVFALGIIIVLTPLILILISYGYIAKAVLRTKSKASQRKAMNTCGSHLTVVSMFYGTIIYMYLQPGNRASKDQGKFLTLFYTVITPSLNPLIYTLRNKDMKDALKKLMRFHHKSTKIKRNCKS", "in_short": "(§1)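 Values were gathered from published papers (main text and supplementary material), with extra details requested from the original authors when needed, and checked for typos and inconsistencies. Each receptor–molecule pair is called responsive (active) if the original authors judged the measured signal statistically different from baseline, and non-responsive (inactive) otherwise. Assay methods varied by source, often transient mammalian cell-line luciferase assays. Recorded details include cell line, G-protein, co-transfected protein and tags.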"}, "[2]": {"tested_on": "T2, OR2W1", "T2 sequence (whole entry)": "T1 sequence (whole entry) with D296N", "in_short": "as §1"}, "[3]": {"tested_on": "T3, OR2W1", "T3 sequence (whole entry)": "T1 sequence (whole entry) with M81V", "in_short": "as §1", "remark": "listed apart in the source"}}, "note": "Residue numbers refer to the chain shown, from its start."}
{"compound": "CCCCCCCC(=O)OCC", "values": [{"measurement": "odorant receptor agonist call", "setting": "[1]", "value": "active"}, {"measurement": "odorant receptor agonist call", "setting": "[2]", "value": "active"}, {"measurement": "odorant receptor agonist call", "setting": "[3]", "value": "inactive"}]}
{"compound": "CC(=O)c1ccc(C)cc1", "values": [{"measurement": "odorant receptor agonist call", "setting": "[1]", "value": "active"}, {"measurement": "odorant receptor agonist call", "setting": "[2]", "value": "active"}, {"measurement": "odorant receptor agonist call", "setting": "[3]", "value": "active"}]}
{"compound": "CCOC(=O)C=Cc1ccccc1", "values": [{"measurement": "odorant receptor agonist call", "setting": "[1]", "value": "active"}, {"measurement": "odorant receptor agonist call", "setting": "[2]", "value": "active"}, {"measurement": "odorant receptor agonist call", "setting": "[3]", "value": "active"}]}
{"compound": "CC(S)c1ccccc1", "note": "(stereo not given)", "values": [{"measurement": "odorant receptor agonist call", "setting": "[1]", "value": "active"}, {"measurement": "odorant receptor agonist call", "setting": "[2]", "value": "active"}, {"measurement": "odorant receptor agonist call", "setting": "[3]", "value": "active"}]}
{"compound": "CCCC(=O)OCC", "values": [{"measurement": "odorant receptor agonist call", "setting": "[1]", "value": "active"}, {"measurement": "odorant receptor agonist call", "setting": "[2]", "value": "active"}, {"measurement": "odorant receptor agonist call", "setting": "[3]", "value": "active"}]}
{"compound": "CCOC(=O)CC(C)C", "values": [{"measurement": "odorant receptor agonist call", "setting": "[1]", "value": "active"}, {"measurement": "odorant receptor agonist call", "setting": "[2]", "value": "active"}, {"measurement": "odorant receptor agonist call", "setting": "[3]", "value": "inactive"}]}
{"compound": "CSCc1ccco1", "values": [{"measurement": "odorant receptor agonist call", "setting": "[1]", "value": "active"}, {"measurement": "odorant receptor agonist call", "setting": "[2]", "value": "active"}, {"measurement": "odorant receptor agonist call", "setting": "[3]", "value": "active"}]}
{"compound": "CCC=CCCC=O", "values": [{"measurement": "odorant receptor agonist call", "setting": "[1]", "value": "active"}, {"measurement": "odorant receptor agonist call", "setting": "[2]", "value": "active"}, {"measurement": "odorant receptor agonist call", "setting": "[3]", "value": "active"}]}
{"compound": "CC(=O)OCCc1ccccc1", "values": [{"measurement": "odorant receptor agonist call", "setting": "[1]", "value": "active"}, {"measurement": "odorant receptor agonist call", "setting": "[2]", "value": "active"}, {"measurement": "odorant receptor agonist call", "setting": "[3]", "value": "active"}]}
{"compound": "C=C(C)c1ccc(C)cc1", "values": [{"measurement": "odorant receptor agonist call", "setting": "[1]", "value": "active"}, {"measurement": "odorant receptor agonist call", "setting": "[2]", "value": "active"}, {"measurement": "odorant receptor agonist call", "setting": "[3]", "value": "active"}]}
{"compound": "CCOC(=O)C(C)C", "values": [{"measurement": "odorant receptor agonist call", "setting": "[1]", "value": "inactive"}, {"measurement": "odorant receptor agonist call", "setting": "[2]", "value": "active"}, {"measurement": "odorant receptor agonist call", "setting": "[3]", "value": "inactive"}]}
{"compound": "CCCCC=CC=O", "values": [{"measurement": "odorant receptor agonist call", "setting": "[1]", "value": "active"}, {"measurement": "odorant receptor agonist call", "setting": "[2]", "value": "active"}, {"measurement": "odorant receptor agonist call", "setting": "[3]", "value": "inactive"}]}
{"compound": "CCCSSSC", "values": [{"measurement": "odorant receptor agonist call", "setting": "[1]", "value": "active"}, {"measurement": "odorant receptor agonist call", "setting": "[2]", "value": "active"}, {"measurement": "odorant receptor agonist call", "setting": "[3]", "value": "active"}]}
{"compound": "C=C(C)C1CC=C(C)CC1", "note": "(stereo not given)", "values": [{"measurement": "odorant receptor agonist call", "setting": "[1]", "value": "active"}, {"measurement": "odorant receptor agonist call", "setting": "[2]", "value": "active"}, {"measurement": "odorant receptor agonist call", "setting": "[3]", "value": "active"}]}
{"compound": "c1coc(CSSCc2ccco2)c1", "values": [{"measurement": "odorant receptor agonist call", "setting": "[1]", "value": "active"}, {"measurement": "odorant receptor agonist call", "setting": "[2]", "value": "active"}, {"measurement": "odorant receptor agonist call", "setting": "[3]", "value": "active"}]}
